# Screening results: PubChem BioAssay, several laboratories
# PMI act: activators of human PMI, primary screen, biochemical, fluorescence intensity, near-Km mannose 6-phosphate | purified human PMI, coupled resazurin fluorescence, 20 min; hits give high values; 1 = vehicle control, 0 substrate-free wells | activation factor at 20 µM | 0.005% of 190,000 active;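 active = activation factor of 2 or more at 20 µM, relative to plate controls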
# ROMK mod: ROMK potassium channel modulators, primary screen, cell-based, thallium flux, MLSMR library | B-score at 10 µM | ATP-sensitive inward rectifier potassium channel 1 (Homo sapiens), P48048 | 2% of 130,000 active | Tet-inducible ROMK, thallium flux fluorescence; actives lie on both sides;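 active = signal ratio slope over the read window, or its plate-corrected B-score, at least 3 SD from the plate mean, either direction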;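 note: B-score of the F/F0 ratio slope over 7 to 12 s after thallium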
# Target sequence (P48048 whole entry, looked up): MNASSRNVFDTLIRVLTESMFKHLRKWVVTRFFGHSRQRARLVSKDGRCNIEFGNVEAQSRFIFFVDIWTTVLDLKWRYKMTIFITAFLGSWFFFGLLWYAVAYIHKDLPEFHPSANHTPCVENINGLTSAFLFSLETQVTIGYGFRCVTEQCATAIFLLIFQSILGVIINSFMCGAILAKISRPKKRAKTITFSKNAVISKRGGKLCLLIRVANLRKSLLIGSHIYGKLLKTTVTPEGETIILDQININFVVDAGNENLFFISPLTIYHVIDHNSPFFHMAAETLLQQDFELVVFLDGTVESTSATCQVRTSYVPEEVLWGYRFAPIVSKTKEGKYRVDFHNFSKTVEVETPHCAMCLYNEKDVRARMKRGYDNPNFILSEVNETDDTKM
# ABCB1 inh: ABCB1 efflux pump inhibitors, primary screen, cell-based, multiplex, flow cytometry, ABCG2 counter-screen; ATP-dependent translocase ABCB1 (Homo sapiens), P08183; CCRF-Adr cells, JC-1 efflux; inhibition, % at 6.6 µM; 0.067% of 190,000 active; in the data active = inhibition above about 40%;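 note: 0% = vehicle and 100% = reference inhibitor; higher value means more JC-1 retained so stronger ABCB1 efflux block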
# ABCG2 inh: ABCG2 efflux pump inhibitors, primary screen, multiplex with ABCB1, IgMXP3 cells, flow cytometry; Broad substrate specificity ATP-binding cassette transporter ABCG2 (Homo sapiens), Q9UNQ0; JC-1 efflux; inhibition, % at 6.6 µM; 0.1% of 190,000 active;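 active = inhibition above 80%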;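 note: 0% = DMSO and 100% = nicardipine control wells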
#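 Test system: IgMXP3 (ABCG2) plus far-red-tagged CCRF-Adr (ABCB1) cells / Amount: 3 million cells/mL in well / Reagent: JC-1 transporter substrate / Timing: 10 min compound exposure, 25 °C / Signal: flow cytometry, 530 nm JC-1 signal / Read-out: percent efflux inhibition, scaled nicardipine 100% to DMSO 0% / Benchmarks: nicardipine as high control, DMSO as low control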
# Cl transport mod: KCC2 cotransporter modulators, thallium flux, primary screen, cell-based, HEK293 KCC2, FluoZin-2 fluorescence, MLSMR. 2.2% of 190,000 active. KCC2 cells, thallium flux FluoZin-2 fluorescence. B-score of Tl+ flux slope (higher = more flux/activation; lower = inhibition) at 10 µM. Solute carrier family 12 member 5 (Homo sapiens), Q9H2X9;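 active = thallium flux slope and its plate-corrected score both differing from the plate sample mean at a set confidence after two filtering rounds, in either direction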;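 note: slope of fluorescence scaled to starting intensity during 10 to 20 s after thallium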
# PMI act hi M6P: human PMI activators, high substrate, primary screen, biochemical, fluorescence intensity, near-saturating mannose 6-phosphate | coupled PMI enzyme assay, resazurin fluorescence, 20 min; hits give high values; 1 = untreated enzyme, 0 = substrate-free blank | activation factor at 20 µM | 0.34% of 190,000 active | AID 1216, 2008;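 active = activation factor of 2 or more at 20 µM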
#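 Technique: Diaphorase-driven resazurin-to-resorufin fluorescence, excitation 544, emission 590 nm | Assay system: Human PMI in coupled enzyme assay | Times: Enzyme reaction with compound 20 min at room temperature | Medium: HEPES-buffered pH 7.4 with magnesium and detergent | Reagent: Mannose-6-phosphate 1.0 mM (near-saturating) plus 0.22 mM NADP+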
# KCC2 secondary: KCC2 modulators in sodium-free buffer, confirmation, cell-based, HEK293 KCC2, thallium flux, secondary assay; FluoZin2 fluorescence; hits give high values; normalised thallium flux (F/F0 slope) at 10 µM; shares compounds with Cl transport mod; 15% of 3,700 active;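 active = thallium flux slope above the same plate's solvent-only control mean plus 3 SD; inconclusive = the two replicate wells disagree; inactive = no significant difference from solvent-only control wells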
# KCC2 bumet counter: thallium flux persisting under bumetanide in KCC2 cells, confirmation, counter-screen for KCC2 modulator project, cell-based, HEK293 KCC2, FluoZin2, secondary assay 3; shares compounds with Cl transport mod; HEK293-KCC2 + bumetanide/ouabain; hits give high values; normalized thallium flux at 10 µM; 49% of 3,700 active;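 active = thallium entry rate above the same plate's blocked-transporter control wells by more than 3 SD; inconclusive = the two repeat wells disagree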;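 note: raw slope of fluorescence over initial fluorescence between 10 and 20 s after thallium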
# KCC2 sec2: KCC2 modulators without ouabain present, confirmation, cell-based, HEK293 KCC2, thallium flux, FluoZin2, secondary assay 2 | 23% of 3,700 active | thallium flux FluoZin2 fluorescence; actives lie on both sides; F/F0 rise rate, 10–20 s post-thallium | AID 1715, 2009 | shares compounds with Cl transport mod | normalized thallium flux at 10 µM;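 active = thallium flux slope more than 3 SD above or below the plate's solvent-only control mean, mostly below; inconclusive = the two repeat wells disagreed; inactive = no significant shift from solvent-only controls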;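 note: raw slope with 0.1% DMSO as baseline and bumetanide as block control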
# HEK counter1: thallium flux modulation in parental HEK cells, confirmation, counter-screen for KCC2 modulator project, cell-based, counterscreen 1 | HEK293 parental cells, thallium flux FluoZin2, ouabain; baseline-ratio fluorescence slope, 10–20 s after thallium | 46% of 3,700 active | shares compounds with Cl transport mod | thallium flux rate (normalised fluorescence) at 10 µM;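 active = thallium flux rate significantly above the same plate's solvent-only control wells, beyond their mean plus 3 SD; inconclusive = the two replicate wells gave conflicting results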
# KCC2 retest ouab: KCC2 inhibitors and activators, ouabain retest, confirmation, HEK-KCC2 cells; 48% of 3,700 active; shares compounds with Cl transport mod; HEK293-KCC2, thallium flux FluoZin2 fluorescence; bidirectional: low = inhibitor, high = activator; raw Tl+ flux slope (below DMSO = inhibition, above = activation) at 10 µM; AID 1717, 2009;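 active = thallium flux slope beyond 3 SD from same-plate DMSO control mean in most replicates, usually higher, sometimes lower; inconclusive = repeat tests gave conflicting results; inactive = no significant difference from controls in most replicates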;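 note: slope of initial-normalized fluorescence between seconds 10 and 20 after thallium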
# HEK counter2: native HEK Tl+ uptake effects, second counter-screen – HEK cells, counterscreen 2, counter-screen for KCC2 modulator project, confirmation | shares compounds with Cl transport mod | HEK293 parental, thallium flux FluoZin-2 fluorescence slope | thallium flux slope at 10 µM | 33% of 3,700 active;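 active = thallium flux slope above the same plate's solvent-control mean plus 3 SD in both duplicate wells; inconclusive = duplicate wells that disagreed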;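 note: run without ouabain in cells lacking the KCC2 cotransporter; slope of fluorescence scaled to its starting value between 10 and 20 s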
# * = called active by the depositor; ? = inconclusive; · = not tested or not shown. Only some compounds are listed: those with a hit (about 3.3% of all), similar ones and a draw of the others.
SMILES,PMI act,ROMK mod,ABCB1 inh,ABCG2 inh,Cl transport mod,PMI act hi M6P,KCC2 secondary,KCC2 bumet counter,KCC2 sec2,HEK counter1,KCC2 retest ouab,HEK counter2
COc1ccccc1C(=O)Nc1sc2c(c1C(=O)NCc1ccco1)CCCC2,1.1,-0.48,0,0,0.016,1.1,·,·,·,·,·,·
O=C(O)c1ccccc1-c1nc(-c2ccccc2)c(-c2ccccc2)[nH]1,1.1,-0.068,1,6,-1.9,1.1,·,·,·,·,·,·
O=C(Nc1nnc(CCN2CCCCC2)s1)c1ccccc1Cl,1,-0.23,0,0,·,0.9,·,·,·,·,·,·
COC(=O)C(C)Sc1snnc1-c1ccccc1 (configuration not stated),0.9,0.43,0,1,·,0.9,0.016,0.004,0.029,?,0.015,0.0095
Cc1cc(O)c(C(C)C)cc1C1(c2cc(C(C)C)c(O)cc2C)OC(=O)c2ccccc21,·,·,·,·,0.17,·,·,·,·,·,·,·
COc1cc(/C=C2\SC(=S)N(Nc3ccccc3)C2=O)ccc1O,0.8,·,0,-1,0.26,0.8,·,·,·,·,·,·
O=C(Cn1cnc2c(nnn2Cc2ccccc2)c1=O)N1CCCc2ccccc21,1,·,1,1,-4.5*,1.1,0.0067,0.0051,0.022*,0.008,?,0.011
Cc1ccc(C)n1-c1ccc(N2CCOCC2)c(Br)c1,1,-1,0,10,0.025,1,·,·,·,·,·,·
CCCC(=O)Nc1sc(C)c(C)c1C(=O)Nc1cccc(C)c1,1,·,2,21,0.92,1,·,·,·,·,·,·
O=c1c2cc3c(cc2[nH]c(=S)n1C1CCN(Cc2ccccc2)CC1)OCO3,0.9,0.96,3,6,18*,0.9,0.011*,0.061*,0.033,0.017*,0.044*,0.011*
CCn1c(NC(=O)c2ccccc2)nc2ccccc21,·,·,·,·,31*,·,0.0063,0.018*,0.032,0.016*,?,0.016*
C/C(=N\NC(=O)c1ccccc1O)C1C(=O)c2ccccc2C1=O,1,1,0,0,-3.8*,1,0.0069,0.0055,0.029,?,0.015*,0.009
S=c1[nH]nc(-c2ccc(Br)cc2)n1Cc1ccco1,0.9,-0.36,0,-1,·,0.9,0.0065,0.016*,0.029,0.015*,?,0.014*
